Assays:
[1] = target: T1, Calpain-1 catalytic subunit (Homo sapiens, UniProt P07384); test: Inhibition of human erythrocyte full length Cal1 using (DABCYL)TPLK-SPPSPR-(EDANS) as substrate after 20 min by FRET assay
T1 sequence (P07384 whole entry): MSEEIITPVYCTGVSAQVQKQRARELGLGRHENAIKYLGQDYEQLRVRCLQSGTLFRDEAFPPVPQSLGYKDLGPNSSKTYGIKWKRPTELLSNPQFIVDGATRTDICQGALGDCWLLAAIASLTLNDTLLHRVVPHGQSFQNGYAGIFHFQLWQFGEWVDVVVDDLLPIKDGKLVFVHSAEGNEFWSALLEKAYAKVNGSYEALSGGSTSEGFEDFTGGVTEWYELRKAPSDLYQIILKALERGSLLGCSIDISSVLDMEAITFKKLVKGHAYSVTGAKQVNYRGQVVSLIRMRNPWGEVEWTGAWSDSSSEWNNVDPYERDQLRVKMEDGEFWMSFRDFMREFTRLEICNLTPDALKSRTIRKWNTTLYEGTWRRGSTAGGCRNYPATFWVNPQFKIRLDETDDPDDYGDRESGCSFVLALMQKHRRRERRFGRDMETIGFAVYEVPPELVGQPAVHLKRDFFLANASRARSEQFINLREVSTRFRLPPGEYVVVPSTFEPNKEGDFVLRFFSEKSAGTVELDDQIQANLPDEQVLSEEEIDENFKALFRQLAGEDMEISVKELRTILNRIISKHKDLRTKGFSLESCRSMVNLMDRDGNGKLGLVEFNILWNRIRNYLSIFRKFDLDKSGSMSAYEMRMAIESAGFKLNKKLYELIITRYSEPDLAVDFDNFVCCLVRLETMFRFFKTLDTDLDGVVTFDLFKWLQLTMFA

[2] = target: T2, Papain (Carica papaya, UniProt P00784); test: Inhibition of papain after using SucLLVYAMC as substrate by FRET assay
T2 sequence (P00784 whole entry): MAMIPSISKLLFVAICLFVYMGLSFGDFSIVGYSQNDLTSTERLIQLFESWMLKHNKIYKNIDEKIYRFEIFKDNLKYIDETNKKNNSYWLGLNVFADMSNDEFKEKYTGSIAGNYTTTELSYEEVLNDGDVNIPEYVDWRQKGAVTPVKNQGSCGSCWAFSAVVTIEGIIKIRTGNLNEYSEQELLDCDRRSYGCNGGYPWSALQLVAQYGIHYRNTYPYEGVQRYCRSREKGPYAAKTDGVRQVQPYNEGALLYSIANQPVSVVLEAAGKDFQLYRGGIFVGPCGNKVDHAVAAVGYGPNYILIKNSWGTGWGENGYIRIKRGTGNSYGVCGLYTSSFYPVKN
Outline: (§1)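 Enzyme (full-length porcine calpain 156 nM, with 1 mM CaCl2; or papain 236 pM) in 50 mM HEPES pH 7.6, 100 mM NaCl, 1 mM TCEP, 30 μM Suc-LLVY-AMC, inhibitor 0.5–50 μM; organic solvent <2 %, 30 °C. AMC release followed over time (Ex 346/Em 444 nm). Inhibition constants from varied enzyme and inhibitor concentrations; mean ± S.D. of triplicates.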

[3] = target: T3, Calpain-1 catalytic subunit (Sus scrofa, UniProt P35750); test: Inhibition of pig full length Cal1 after using SucLLVYAMC as substrate by FRET assay; outline: as §1
T3 sequence (P35750 whole entry): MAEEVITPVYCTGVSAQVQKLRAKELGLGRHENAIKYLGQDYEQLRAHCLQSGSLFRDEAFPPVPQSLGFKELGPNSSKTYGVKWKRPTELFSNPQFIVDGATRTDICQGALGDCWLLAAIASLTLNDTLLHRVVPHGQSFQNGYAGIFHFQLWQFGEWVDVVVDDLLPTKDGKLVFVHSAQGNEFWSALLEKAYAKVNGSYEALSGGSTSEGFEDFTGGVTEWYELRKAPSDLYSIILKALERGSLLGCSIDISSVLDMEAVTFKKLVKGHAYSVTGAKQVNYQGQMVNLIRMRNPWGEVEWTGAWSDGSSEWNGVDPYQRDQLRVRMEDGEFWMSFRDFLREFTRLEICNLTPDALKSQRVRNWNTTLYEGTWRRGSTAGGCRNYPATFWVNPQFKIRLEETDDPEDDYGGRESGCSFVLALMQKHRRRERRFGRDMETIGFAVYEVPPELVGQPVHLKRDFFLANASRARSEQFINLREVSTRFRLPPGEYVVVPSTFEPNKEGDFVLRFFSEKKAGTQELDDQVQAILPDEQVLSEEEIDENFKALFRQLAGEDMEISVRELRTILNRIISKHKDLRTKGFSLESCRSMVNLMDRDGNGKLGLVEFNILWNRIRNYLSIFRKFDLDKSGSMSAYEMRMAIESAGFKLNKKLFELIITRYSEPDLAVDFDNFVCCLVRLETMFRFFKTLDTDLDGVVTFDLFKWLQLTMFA

[4] = target: T4, Calpain-1 catalytic subunit (Rattus norvegicus) (UniProt P97571); test: Binding affinity to recombinant rat […] Cal1 catalytic domain expressed in Escherichia coli BL21(DE3) assessed as modification of active site cysteine at 1 uM by LC-MS/MS analysis
T4 sequence (whole entry): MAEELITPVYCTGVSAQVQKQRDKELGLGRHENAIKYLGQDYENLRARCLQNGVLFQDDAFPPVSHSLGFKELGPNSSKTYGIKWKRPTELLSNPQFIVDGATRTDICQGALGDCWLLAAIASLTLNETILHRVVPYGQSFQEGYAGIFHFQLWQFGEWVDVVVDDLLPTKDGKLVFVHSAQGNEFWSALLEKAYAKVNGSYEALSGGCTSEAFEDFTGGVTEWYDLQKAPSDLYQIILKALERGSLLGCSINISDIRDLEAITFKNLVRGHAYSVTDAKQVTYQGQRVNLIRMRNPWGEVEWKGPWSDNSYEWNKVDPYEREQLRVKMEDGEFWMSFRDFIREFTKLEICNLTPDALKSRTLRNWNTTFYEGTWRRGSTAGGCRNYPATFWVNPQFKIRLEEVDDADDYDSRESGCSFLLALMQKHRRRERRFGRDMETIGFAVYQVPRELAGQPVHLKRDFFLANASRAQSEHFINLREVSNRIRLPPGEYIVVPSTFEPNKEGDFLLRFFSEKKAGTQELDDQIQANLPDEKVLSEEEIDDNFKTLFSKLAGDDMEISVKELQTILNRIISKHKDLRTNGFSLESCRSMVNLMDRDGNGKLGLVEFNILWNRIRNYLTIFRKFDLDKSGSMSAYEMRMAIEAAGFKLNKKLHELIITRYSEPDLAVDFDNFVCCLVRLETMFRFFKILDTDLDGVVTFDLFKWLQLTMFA

IC50 [1] | SMILES | Ki [2] | Ki [3] | Activity [4]
> 1000 nM | NS(=O)(=O)c1ccc(-n2cc(CNC(=O)[C@H](Cc3cscn3)NC(=O)[C@H]3O[C@@H]3C(=O)O)nn2)cc1 | – | – | –
100 nM | CC(C)C[C@H](NC(=O)[C@H]1O[C@@H]1C(=O)O)C(=O)NCCCCNC(=O)CCCC[C@@H]1SC[C@@H]2NC(=O)N[C@@H]21 | – | – | –
> 1000 nM | Cc1cc(C)c(-n2cc(CNC(=O)[C@H](Cc3cscn3)NC(=O)[C@H]3O[C@@H]3C(=O)O)nn2)c(C)c1 | – | – | –
100 nM | CC(C)C[C@H](NC(=O)[C@H]1O[C@@H]1C(=O)O)C(=O)NCCCCNC(=O)CCCCC1CCSS1 (stereo partly specified) | – | – | –
> 1000 nM | O=C(NCc1cn(-c2c(F)cccc2F)nn1)[C@H](Cc1cscn1)NC(=O)[C@H]1O[C@@H]1C(=O)O | – | – | –
> 1000 nM | O=C(NCc1cn(-c2cc(C(F)(F)F)cc(C(F)(F)F)c2)nn1)[C@H](Cc1cscn1)NC(=O)[C@H]1O[C@@H]1C(=O)O | – | – | –
– | CC(C)C[C@H](NC(=O)[C@H]1O[C@@H]1C(=O)O)C(=O)Nc1nc(-c2ccc(F)cc2)cs1 | 1620 nM | – | Dose-dependent effect
150 nM | CC(C)C[C@H](NC(=O)[C@H]1O[C@@H]1C(=O)O)C(=O)NCCCCNS(=O)(=O)c1ccc(F)cc1 | – | – | –

SMILES | IC50 [1] | Ki [2] | Ki [3] | Activity [4]
O=C(Nc1nc(-c2ccc(F)cc2)cs1)[C@H](Cc1cscn1)NC(=O)[C@H]1O[C@@H]1C(=O)O | 100 nM | 5310 nM | 2590 nM | –
CC(C)C[C@H](NC(=O)[C@H]1O[C@@H]1C(=O)O)C(=O)NCCCCN=C(N)N [E-64] | 100 nM | 5080 nM | 3960 nM | Dose-dependent effect
